# The source made the active and inactive calls. No cut-off for these calls is given here.
# Assays:
# Rattus norvegicus [1] = test: Toxicity in rat assessed as incidence of ulcer at 100 mg/kg, po; type: organism-based; parameters: dose 100 mg/kg, route oral; conditions: in vivo
# Procedure, shortened: (§1)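 Groups of 10 rats (200–230 g), fasted 24 h, dosed orally; controls untreated. Sacrificed 5 h after dosing. Stomach and small intestine examined under microscope for hyperaemia, epithelial shedding, petechiae, frank haemorrhage, erosion or discrete ulceration with or without perforation. Result expressed as percentage of animals affected.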
# Rattus norvegicus [2] = test: Toxicity in rat assessed as incidence of hyperaemia at 100 mg/kg, po; type: organism-based; parameters: dose 100 mg/kg, route oral; conditions: in vivo; procedure, shortened: as §1
# Rattus norvegicus [3] = test: Antiinflammatory activity against carrageenan-induced paw edema in Albino rat assessed as oedema inhibition relative to control at 40 mg/kg, po; type: functional
# Procedure, shortened: (§2)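 Rats given test compound orally; 30 min later, 0.2 mL of 1% carrageenan in 0.9% NaCl injected subcutaneously into plantar aponeurosis of the hind paw. Paw volume measured by water plethysmometer before and at 3 h. Mean paw-volume increase compared with a carrageenan-only control group of five rats. % inhibition = (1 − Gt/Gc) × 100. Values are means of three determinations.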
# Rattus norvegicus [4] = test: Antiinflammatory activity against carrageenan-induced paw edema in Albino rat assessed as oedema inhibition relative to control at 80 mg/kg, po; type: functional; procedure, shortened: as §2
# Rattus norvegicus [5] = test: Toxicity in rat assessed as incidence of hyperaemia at 200 mg/kg, po; type: organism-based; parameters: dose 200 mg/kg, route oral; conditions: in vivo; procedure, shortened: as §1
# Rattus norvegicus [6] = test: Antiinflammatory activity against carrageenan-induced paw edema in po dosed Albino rat assessed as oedema inhibition; type: functional
# Oryctolagus cuniculus = organism: Oryctolagus cuniculus; test: Inhibition of rabbit microsomal COX at 10 uM
# Procedure, shortened: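 COX source: microsomal pellet from minced, homogenized rabbit distal colon mucosa in 0.1 M Tris, pH 8.0, used immediately. Microsomes preincubated with test agent 10 min at 37 °C in Tris-HCl pH 8.0 with 2 mM glutathione, 5 mM L-tryptophan and 1 µM haematin. Then 20 µM arachidonic acid plus [1-14C] tracer added for 5 min at 37 °C. PGE2 separated by isocratic HPLC; co-eluting radioactivity counted by scintillation. % inhibition calculated versus paired controls.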
# Rattus norvegicus [7] = test: Toxicity in rat assessed as incidence of ulcer at 400 mg/kg, po; type: organism-based; parameters: dose 400 mg/kg, route oral; conditions: in vivo; procedure, shortened: as §1
# Rattus norvegicus [8] = test: Toxicity in rat assessed as incidence of hyperaemia at 400 mg/kg, po; type: organism-based; parameters: dose 400 mg/kg, route oral; conditions: in vivo; procedure, shortened: as §1
# Rattus norvegicus [9] = test: Antiinflammatory activity against carrageenan-induced paw edema in Albino rat assessed as oedema inhibition relative to control at 20 mg/kg, po; type: functional; procedure, shortened: as §2
# Rattus norvegicus [10] = test: Toxicity in rat assessed as incidence of ulcer at 200 mg/kg, po; type: organism-based; parameters: dose 200 mg/kg, route oral; conditions: in vivo; procedure, shortened: as §1
# [11] = Toxicity in ip dosed Albino mouse; type: organism-based; conditions: in vivo, read-out: ALD50
# Procedure, shortened: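 Albino mice, 25–30 g, groups of 10, given test compounds intraperitoneally at different dose levels. Mortality per group recorded 24 h after dosing. Approximate 50% lethal dose (ALD50) calculated from mortality data by the Smith method.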
Structure (SMILES),Activity (Rattus norvegicus [1]) [%],Activity (Rattus norvegicus [2]) [%],inhibition in vivo at 40 mg/kg (Rattus norvegicus [3]) [%],inhibition in vivo at 80 mg/kg (Rattus norvegicus [4]) [%],Activity (Rattus norvegicus [5]) [%],ED50 (Rattus norvegicus [6]) [mg/kg],Activity (Oryctolagus cuniculus),Activity (Rattus norvegicus [7]) [%],Activity (Rattus norvegicus [8]) [%],inhibition in vivo at 20 mg/kg (Rattus norvegicus [9]) [%],Activity (Rattus norvegicus [10]) [%],LD50 [11] [mg/kg],inhibition (Oryctolagus cuniculus) [%]
Cc1ccc(C(=O)Oc2ccc(C)cc2C(=O)c2ccccc2)cc1,45,20,29.4,46.5,35,75.5,inactive,80,55,15.5,55,> 1000,
Cc1ccc(OC(=O)c2cccc(Cl)c2)c(C(=O)c2cccc(Cl)c2)c1,50,25,29.9,56.4,40,55.7,inactive,75,50,15.1,65,> 1000,
Cc1ccc(OC(=O)c2ccccc2C)c(C(=O)c2ccccc2C)c1,20,50,33.9,64.8,70,78.9,,40,90,17.5,30,> 1000,70
Cc1ccc(OC(=O)c2ccccc2)c(C(=O)c2cccc(F)c2)c1,50,25,30.2,40.5,40,75.5,inactive,75,50,18.5,65,> 1000,
CC(=O)Oc1ccccc1C(=O)O [ASPIRIN],75,25,30.5,55.1,55,95.5,,85,85,29.5,90,,95
O=C(Oc1ccc(Br)cc1C(=O)c1ccc(Cl)cc1)c1ccc(Cl)cc1,5,50,46.5,77.1,70,61.5,,25,100,23.4,10,> 1000,87
Cc1ccc(OC(=O)c2ccccc2)c(C(=O)c2ccc(Cl)cc2)c1,40,20,24.2,47.5,40,77.9,inactive,80,60,14.7,50,> 1000,
O=C(Oc1ccc(Cl)cc1C(=O)c1cccc(Cl)c1Cl)c1ccccc1,10,70,29.8,63.8,90,63.6,,40,100,21.1,20,> 1000,40
O=C(Oc1ccc(Cl)cc1C(=O)c1ccc(Cl)cc1)c1ccc(Cl)cc1,5,60,48.5,60.1,80,65.5,,15,100,35.5,10,> 1000,60
CCCCC1C(=O)N(c2ccccc2)N(c2ccccc2)C1=O [PHENYLBUTAZONE],35,25,33,55.1,50,,,90,80,30.1,65,,85
Cc1ccc(C(=O)Oc2ccc(F)cc2C(=O)c2ccc(C)cc2)cc1,20,30,35.5,50.5,55,70.1,,45,90,20.5,25,> 1000,30
Cc1ccc(OC(=O)c2ccccc2)c(C(=O)c2ccccc2)c1,10,40,29.9,56.4,60,78.6,,40,100,15.1,20,> 1000,20
Cc1ccc(C(=O)c2cc(F)ccc2OC(=O)c2ccc(Cl)cc2)cc1,15,50,44.6,64.1,70,76.2,,25,90,16.6,20,> 1000,70
Cc1ccc(C(=O)c2cc(C)ccc2OC(=O)c2ccc(Cl)cc2)cc1,15,25,46.5,85.5,50,57.3,inactive,18,75,31.4,25,> 1000,
Cc1ccc(C(=O)Oc2ccc(C)cc2C(=O)c2ccc(C)cc2)cc1,10,40,30.5,60.1,60,76.2,,20,80,20.6,15,> 1000,65
Cc1ccc(C(=O)Oc2ccc(Cl)cc2C(=O)c2ccc(Cl)cc2)cc1,10,50,30.4,77.1,70,60.5,,20,100,29.2,15,> 1000,85
